Reference: ChEMBL document CHEMBL5724801, “EUbOPEN Chemogenomics Library - Multiplex” (2024)
Values joined by “and” are separate entries in the source; they are usually repeats but may differ in a detail not shown here. Equal entries are not always repeated.

Experiments:
[1] = system: HEK-293T; assay: Multiplex assay against HEK293T; format: toxicity, cell-based; details: human
Method in brief: (§1)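 With compound added, live cells were imaged on a CQ1 microscope at 37°C and 5% CO2; staining with Hoechst33342, BioTracker Green Microtubule Cytoskeleton Dye, MitoTracker Red and Annexin V Alexa Fluor 680 had been done at seeding. The CellPathfinder machine-learning gating scheme split cells into Hoechst high-intensity objects or normal cells, normal cells into healthy, pyknosed or fragmented nuclei, and pyknosed cells into mitotic or apoptotic. The tubulin, mitochondrial-mass and membrane-permeability phenotypes are per cents of healthy-nucleus cells.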

[2] = system: Fibroblast; assay: Multiplex assay against human fibroblast; format: toxicity, cell-based; method in brief: as §1
[3] = 12 h, 1 µM, compound concentration 1 uM
[4] = 12 h, 10 µM, compound concentration 10 uM
[5] = 24 h, 1 µM, compound concentration 1 uM
[6] = 24 h, 10 µM, compound concentration 10 uM
[7] = 48 h, 1 µM, compound concentration 1 uM
[8] = 48 h, 10 µM, compound concentration 10 uM

COc1ccccc1N1CCN(C[C@@H](C(=O)NC(C)(C)C)c2ccccc2)CC1.Cl.Cl
Population Apoptotic (%) [1, 3]: 24% and 42%
Population Fragmented Nuclei (%) [1, 3]: 7% and 4%
Population Healthy Nuclei (%) [1, 3]: 77% and 76%
Population Hoechst High Intensity Objects (%) [1, 3]: 7% and 6%
Population Membrane Permeable-Phenotype (%) [1, 3]: 0%
Population Mitochondria Different-Phenotype (%) [1, 3]: 48% and 77%
Population Mitotic Cells (%) [1, 3]: 75% and 57%
Population Normal (%) [1, 3]: 92% and 93%
Population Pyknosed Nuclei (%) [1, 3]: 14% and 19%
Population Tubulin-Different-Phenotype (%) [1, 3]: 47% and 35%
Total Cell Count [1, 3]: 434 and 300
Population Apoptotic (%) [1, 4]: 62% and 58%
Population Fragmented Nuclei (%) [1, 4]: 7% and 5%
Population Healthy Nuclei (%) [1, 4]: 69%
Population Hoechst High Intensity Objects (%) [1, 4]: 7% and 16%
Population Membrane Permeable-Phenotype (%) [1, 4]: 0%
Population Mitochondria Different-Phenotype (%) [1, 4]: 88% and 79%
Population Mitotic Cells (%) [1, 4]: 37% and 41%
Population Normal (%) [1, 4]: 92% and 83%
Population Pyknosed Nuclei (%) [1, 4]: 23% and 25%
Population Tubulin-Different-Phenotype (%) [1, 4]: 74% and 59%
Total Cell Count [1, 4]: 333 and 231
Population Apoptotic (%) [1, 5]: 19% and 34%
Population Fragmented Nuclei (%) [1, 5]: 8% and 11%
Population Healthy Nuclei (%) [1, 5]: 81% and 76%
Population Hoechst High Intensity Objects (%) [1, 5]: 4% and 6%
Population Membrane Permeable-Phenotype (%) [1, 5]: 0%
Population Mitochondria Different-Phenotype (%) [1, 5]: 31% and 54%
Population Mitotic Cells (%) [1, 5]: 80% and 65%
Population Normal (%) [1, 5]: 95% and 93%
Population Pyknosed Nuclei (%) [1, 5]: 9% and 11%
Population Tubulin-Different-Phenotype (%) [1, 5]: 29% and 28%
Total Cell Count [1, 5]: 563 and 387
Population Apoptotic (%) [1, 6]: 45% and 66%
Population Fragmented Nuclei (%) [1, 6]: 8%
Population Healthy Nuclei (%) [1, 6]: 68% and 76%
Population Hoechst High Intensity Objects (%) [1, 6]: 7% and 14%
Population Membrane Permeable-Phenotype (%) [1, 6]: 0%
Population Mitochondria Different-Phenotype (%) [1, 6]: 77% and 73%
Population Mitotic Cells (%) [1, 6]: 54% and 33%
Population Normal (%) [1, 6]: 92% and 85%
Population Pyknosed Nuclei (%) [1, 6]: 23% and 15%
Population Tubulin-Different-Phenotype (%) [1, 6]: 61% and 48%
Total Cell Count [1, 6]: 377 and 251
Population Apoptotic (%) [1, 7]: 22% and 38%
Population Fragmented Nuclei (%) [1, 7]: 13% and 10%
Population Healthy Nuclei (%) [1, 7]: 78% and 80%
Population Hoechst High Intensity Objects (%) [1, 7]: 2% and 6%
Population Membrane Permeable-Phenotype (%) [1, 7]: 1% and 0%
Population Mitochondria Different-Phenotype (%) [1, 7]: 19% and 37%
Population Mitotic Cells (%) [1, 7]: 77% and 61%
Population Normal (%) [1, 7]: 97% and 93%
Population Pyknosed Nuclei (%) [1, 7]: 8% and 9%
Population Tubulin-Different-Phenotype (%) [1, 7]: 18% and 20%
Total Cell Count [1, 7]: 908 and 480
Population Apoptotic (%) [1, 8]: 50% and 62%
Population Fragmented Nuclei (%) [1, 8]: 14% and 10%
Population Healthy Nuclei (%) [1, 8]: 72% and 76%
Population Hoechst High Intensity Objects (%) [1, 8]: 6% and 5%
Population Membrane Permeable-Phenotype (%) [1, 8]: 0%
Population Mitochondria Different-Phenotype (%) [1, 8]: 59% and 58%
Population Mitotic Cells (%) [1, 8]: 49% and 37%
Population Normal (%) [1, 8]: 93% and 94%
Population Pyknosed Nuclei (%) [1, 8]: 13%
Population Tubulin-Different-Phenotype (%) [1, 8]: 44% and 36%
Total Cell Count [1, 8]: 467 and 375
Population Apoptotic (%) [2, 3]: 43% and 40%
Population Fragmented Nuclei (%) [2, 3]: 12% and 25%
Population Healthy Nuclei (%) [2, 3]: 70% and 43%
Population Hoechst High Intensity Objects (%) [2, 3]: 2% and 5%
Population Membrane Permeable-Phenotype (%) [2, 3]: 0%
Population Mitochondria Different-Phenotype (%) [2, 3]: 8% and 4%
Population Mitotic Cells (%) [2, 3]: 56% and 60%
Population Normal (%) [2, 3]: 97% and 94%
Population Pyknosed Nuclei (%) [2, 3]: 16% and 30%
Population Tubulin-Different-Phenotype (%) [2, 3]: 37% and 43%
Total Cell Count [2, 3]: 141 and 155
Population Apoptotic (%) [2, 4]: 50% and 48%
Population Fragmented Nuclei (%) [2, 4]: 20% and 32%
Population Healthy Nuclei (%) [2, 4]: 59% and 42%
Population Hoechst High Intensity Objects (%) [2, 4]: 5%
Population Membrane Permeable-Phenotype (%) [2, 4]: 1% and 6%
Population Mitochondria Different-Phenotype (%) [2, 4]: 20% and 12%
Population Mitotic Cells (%) [2, 4]: 50% and 51%
Population Normal (%) [2, 4]: 94%
Population Pyknosed Nuclei (%) [2, 4]: 20% and 24%
Population Tubulin-Different-Phenotype (%) [2, 4]: 66% and 70%
Total Cell Count [2, 4]: 134 and 116
Population Apoptotic (%) [2, 5]: 50%
Population Fragmented Nuclei (%) [2, 5]: 12% and 24%
Population Healthy Nuclei (%) [2, 5]: 73% and 55%
Population Hoechst High Intensity Objects (%) [2, 5]: 2% and 3%
Population Membrane Permeable-Phenotype (%) [2, 5]: 0% and 8%
Population Mitotic Cells (%) [2, 5]: 50%
Population Normal (%) [2, 5]: 97% and 96%
